Experimental data published in ChEMBL document CHEMBL4680084, “New β-Lactam Derivatives Modulate Cell Adhesion and Signaling Mediated by RGD-Binding and Leukocyte Integrins” (J Med Chem, 2016).
Calls of active or inactive are those of the source. The rule behind the calls is not given here.

Columns and labels:
[1] = molecular target: T1, Integrin alpha-L/beta-2 (LFA-1) (Homo sapiens, UniProt P05107+P20701); assay: Antagonist activity at alphaLbeta2 in human Jurkat E6.1 cells assessed as reduction in cell adhesion to ICAM1 pre-incubated for 30 mins before ICAM1 and further incubated for 30 mins by […]; format: cell-based
In short: (§1)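 Jurkat E6.1 cells labelled with CellTracker green CMFDA (12.5 µM, 30 min, 37 °C), washed, then pre-incubated 30 min at 37 °C with compound or methanol. Plated at 500,000/well on VCAM-1 (α4β1) or ICAM-1 (αLβ2) coated wells (5 µg/mL) for 30 min at 37 °C. Cells lysed in 0.5% Triton X-100; fluorescence read Ex485/Em535. Quadruplicate, at least three repeats.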

[2] = tested on: SK-MEL-24; assay: Toxicity in human SK-MEL-24 cells assessed as induction of cell necrosis and/or apoptosis incubated for 3 hrs by annexin V-PE and 7-AAD staining based by flow cytometry; conditions: sk-mel-24, 3 h
In short: (§2)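 After 3 h incubation, cells resuspended in complete medium and stained with annexin V-PE/7-AAD reagent for 20 min at room temperature in the dark. Flow cytometry sorted cells into viable, early apoptotic and late apoptotic/necrotic populations.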

[3] = tested on: MCF7; assay: Toxicity in human MCF7 cells assessed as induction of cell necrosis and/or apoptosis incubated for 3 hrs by annexin V-PE and 7-AAD staining based by flow cytometry; conditions: mcf7, 3 h; in short: as §2
[4] = molecular target: T2, Integrin alpha-V/beta-6 (Homo sapiens, UniProt P06756+P18564); assay: Antagonist activity at alphaVbeta6 in human HT-29 cells assessed as reduction in cell adhesion to fibronectin pre-incubated for 30 mins before fibronectin and further incubated for 1 hr by nitrophenyl-N-acetyl-beta-D-glucosaminide substrate based chromogenic assay
In short: (§3)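 Compound or methanol vehicle pre-incubated with cells for 30 min at room temperature. Cells then plated on wells coated overnight at 4 °C with fibronectin 10 µg/mL (SK-MEL-24, K562, HT-29) or fibrinogen 10 µg/mL (MCF7, HEL). Seeding was 50,000 cells/well, or 100000 for HEL. Adhesion ran 1 h at room temperature. Wells washed with 1% BSA/PBS. Quadruplicate, at least three repeats.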

[5] = tested on: HT-29; assay: Toxicity in human HT-29 cells assessed as induction of cell necrosis and/or apoptosis incubated for 3 hrs by annexin V-PE and 7-AAD staining based by flow cytometry; conditions: ht-29, 3 h; in short: as §2
[6] = molecular target: T3, Integrin alpha-5/beta-1 (Homo sapiens, UniProt P05556+P08648); assay: Agonist activity at alpha5beta1 in human K562 cells assessed as increase in cell adhesion to fibronectin pre-incubated for 30 mins before fibronectin and further incubated for 1 hr by nitrophenyl-N-acetyl-beta-D-glucosaminide substrate based chromogenic assay
In short: as §3, with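 “BSA/PBS. Adherent cells read by hexosaminidase substrate, absorbance 405 nm.” for “BSA/PBS.”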

[7] = molecular target: T4, Integrin alpha-IIb/beta-3 (Homo sapiens, UniProt P05106+P08514); assay: Agonist activity at alpha2bbeta3 in human HEL cells assessed as increase in cell adhesion to fibrinogen pre-incubated for 30 mins before fibrinogen and further incubated for 1 hr by nitrophenyl-N-acetyl-beta-D-glucosaminide substrate based chromogenic assay; in short: as §3
[8] = tested on: HEL; assay: Toxicity in human HEL cells assessed as induction of cell necrosis and/or apoptosis incubated for 3 hrs by annexin V-PE and 7-AAD staining based by flow cytometry; in short: as §2
[9] = molecular target: T5, Integrin alpha-V/beta-5 (Homo sapiens, UniProt P06756+P18084); assay: Agonist activity at alphaVbeta5 in human MCF7 cells assessed as increase in cell adhesion to fibrinogen pre-incubated for 30 mins before fibrinogen and further incubated for 1 hr by nitrophenyl-N-acetyl-beta-D-glucosaminide substrate based chromogenic assay
In short: as §3, with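 “BSA/PBS. Adherent cells read by hexosaminidase substrate, absorbance 405 nm.” for “BSA/PBS.”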

[10] = molecular target: T6, Integrin alpha-4/beta-1 (Homo sapiens, UniProt P05556+P13612); assay: Agonist activity at alpha4beta1 in human Jurkat E6.1 cells assessed as increase in cell adhesion to VCAM1 pre-incubated for 30 mins before VCAM1 and further incubated for 30 mins by […]; format: cell-based; in short: as §1
[11] = molecular target: T4, Integrin alpha-IIb/beta-3; assay: Antagonist activity at alpha2bbeta3 in human HEL cells assessed as reduction in cell adhesion to fibrinogen pre-incubated for 30 mins before fibrinogen and further incubated for 1 hr by nitrophenyl-N-acetyl-beta-D-glucosaminide substrate based chromogenic assay; in short: as §3
[12] = tested on: K562; assay: Toxicity in human K562 cells assessed as induction of cell necrosis and/or apoptosis incubated for 3 hrs by annexin V-PE and 7-AAD staining based by flow cytometry; conditions: k562, 3 h; in short: as §2
[13] = molecular target: T2, Integrin alpha-V/beta-6; assay: Agonist activity at alphaVbeta6 in human HT-29 cells assessed as increase in cell adhesion to fibronectin pre-incubated for 30 mins before fibronectin and further incubated for 1 hr by nitrophenyl-N-acetyl-beta-D-glucosaminide substrate based chromogenic assay
In short: as §3, with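 “BSA/PBS. Adherent cells read by hexosaminidase substrate, absorbance 405 nm.” for “BSA/PBS.”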

[14] = molecular target: T1, Integrin alpha-L/beta-2 (LFA-1); assay: Agonist activity at alphaLbeta2 in human Jurkat E6.1 cells assessed as increase in cell adhesion to ICAM1 pre-incubated for 30 mins before ICAM1 and further incubated for 30 mins by […]; format: cell-based; in short: as §1
[15] = molecular target: T6, Integrin alpha-4/beta-1; assay: Antagonist activity at alpha4beta1 in human Jurkat E6.1 cells assessed as reduction in cell adhesion to VCAM1 pre-incubated for 30 mins before VCAM1 and further incubated for 30 mins by […]; format: cell-based
[16] = molecular target: T3, Integrin alpha-5/beta-1; assay: Antagonist activity at alpha5beta1 in human K562 cells assessed as reduction in cell adhesion to fibronectin pre-incubated for 30 mins before fibronectin and further incubated for 1 hr by nitrophenyl-N-acetyl-beta-D-glucosaminide substrate based chromogenic assay
In short: as §3, with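 “BSA/PBS. Adherent cells read by hexosaminidase substrate, absorbance 405 nm.” for “BSA/PBS.”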

[17] = molecular target: T5, Integrin alpha-V/beta-5; assay: Antagonist activity at alphaVbeta5 in human MCF7 cells assessed as reduction in cell adhesion to fibrinogen pre-incubated for 30 mins before fibrinogen and further incubated for 1 hr by nitrophenyl-N-acetyl-beta-D-glucosaminide substrate based chromogenic assay; in short: as §3
[18] = molecular target: T7, Integrin alpha-V/beta-3 (Homo sapiens, UniProt P05106+P06756); assay: Antagonist activity at alphaVbeta3 in human SK-MEL-24 cells assessed as reduction in cell adhesion to fibronectin at 10 to 10000 nM pre-incubated for 30 mins before fibronectin and further incubated for 1 hr by nitrophenyl-N-acetyl-beta-D-glucosaminide substrate based chromogenic assay; conditions: filed as antagonist, dose 10-10000 nM, time 90.0 min
In short: (§4)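 SK-MEL-24 cells pre-incubated 30 min at room temperature with compound (1×10^-10–1×10^-4 M) or methanol, then plated at 50,000/well on fibronectin (10 µg/mL) coated wells for 1 h at room temperature. Adherent cells quantified by 4-nitrophenyl-N-acetyl-glucosaminide hydrolysis, absorbance 405 nm. Quadruplicate, at least three repeats; IC50/EC50 derived.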

[19] = molecular target: T7, Integrin alpha-V/beta-3; assay: Agonist activity at alphaVbeta3 in human SK-MEL-24 cells assessed as increase in cell adhesion to fibronectin at 10 to 10000 nM pre-incubated for 30 mins before fibronectin and further incubated for 1 hr by nitrophenyl-N-acetyl-beta-D-glucosaminide substrate based chromogenic assay; conditions: filed as agonist, dose 10-10000 nM, time 90.0 min; in short: as §4
[20] = molecular target: T3, Integrin alpha-5/beta-1; assay: Inhibition of fibronectin binding to alpha5beta1 isolated from human K562 cells incubated for 1 hr by […] competitive solid-phase binding assay; format: tissue-based
In short: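 Plates coated overnight at 4 °C in carbonate buffer pH 9.6 with fibronectin 0.5 µg/mL (αvβ3, αvβ6, α5β1), fibrinogen 10 µg/mL (αIIbβ3, αvβ5) or ICAM-1 (αLβ2). Blocked 1 h in buffer containing Ca/Mg/Mn 1 mM each and 1% BSA. Purified integrin (3–10 µg/mL) incubated with compound (10⁻⁴–10⁻¹⁰ M) 1 h at room temperature. Bound integrin detected with primary antibody then AlexaFluor488 secondary, Ex485/Em535. Duplicate, at least three repeats.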

[21] = molecular target: T7, Integrin alpha-V/beta-3; assay: Inhibition of fibronectin binding to human recombinant alphaVbeta3 expressed in HEK293 cells incubated for 1 hr by […] competitive solid-phase binding assay; format: cell-based
[22] = molecular target: T5, Integrin alpha-V/beta-5; assay: Inhibition of fibrinogen binding to alphaVbeta5 isolated form human mCf7 cells incubated for 1 hr by […] competitive solid-phase binding assay
[23] = molecular target: T7, Integrin alpha-V/beta-3; assay: Antagonist activity at alphaVbeta3 in human SK-MEL-24 cells assessed as reduction in cell adhesion to fibronectin pre-incubated for 30 mins before fibronectin and further incubated for 1 hr by nitrophenyl-N-acetyl-beta-D-glucosaminide substrate based chromogenic assay; in short: as §3
[24] = molecular target: T6, Integrin alpha-4/beta-1; assay: Inhibition of fibronectin binding to […] isolated from human Jurkat E6.1 cells incubated for 1 hr by scintillation-proximity assay based competitive solid-phase binding assay; format: tissue-based
[25] = molecular target: T2, Integrin alpha-V/beta-6; assay: Inhibition of fibronectin binding to alphaVbeta6 isolated form human HT-29 cells incubated for 1 hr by […] competitive solid-phase binding assay; format: tissue-based
[26] = molecular target: T7, Integrin alpha-V/beta-3; assay: Agonist activity at alphaVbeta3 in human SK-MEL-24 cells assessed as increase in cell adhesion to fibronectin pre-incubated for 30 mins before fibronectin and further incubated for 1 hr by nitrophenyl-N-acetyl-beta-D-glucosaminide substrate based chromogenic assay
In short: as §3, with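 “BSA/PBS. Adherent cells read by hexosaminidase substrate, absorbance 405 nm.” for “BSA/PBS.”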

[27] = molecular target: T6, Integrin alpha-4/beta-1; assay: Agonist activity at alpha4beta1 in human Jurkat E6.1 cells assessed as increase in cell adhesion to VCAM1 at 2 to 10 ug/ml pre-incubated for 30 mins and further incubated for 30 mins by nitrophenyl-N-acetyl-beta-D-glucosaminide substrate based chromogenic assay; conditions: filed as agonist, dose 2-10 µg/ml, time 60.0 min
[28] = molecular target: T6, Integrin alpha-4/beta-1; assay: Agonist activity at alpha4beta1 in human Jurkat E6.1 cells assessed as increase in HUTS-21 antibody binding by flow cytometry analysis; format: cell-based; conditions: filed as agonist
In short: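 Jurkat E6.1 cells at 10⁶/mL in 1% BSA/HBSS incubated 30 min at 37 °C with compound. PE-labelled HUTS-21 mAb then added for 45 min at room temperature. Cells washed, 10,000 analysed by flow cytometry. MFI corrected to isotype control set to 0. Four independent experiments in duplicate.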

[29] = molecular target: T6, Integrin alpha-4/beta-1; assay: Agonist activity at alpha4beta1 in human Jurkat E6.1 cells assessed as increase in ERK1/2 phosphorylation at 1 to 100 nM by Western blot analysis; format: cell-based; conditions: filed as agonist, dose 1-100 nM

| Compound | IC50 [1] [µM] | Activity [2] | Activity [3] | IC50 [4] [µM] | Activity [5] | EC50 [6] [µM] | EC50 [7] [µM] | Activity [8] | EC50 [9] [µM] | IC50 [11] [µM] | Activity [12] | EC50 [13] [µM] | EC50 [14] [µM] | IC50 [16] [µM] | IC50 [17] [µM] | further results |
| --- | --- | --- | --- | --- | --- | --- | --- | --- | --- | --- | --- | --- | --- | --- | --- | --- |
| Cc1ccccc1NC(=O)N1C(=O)C[C@H]1C(=O)NCCC(=O)O | > 5 | Non-Toxic | Non-Toxic | > 5 | Non-Toxic | > 5 | > 5 | Non-Toxic | > 5 | > 5 | Non-Toxic | > 5 | > 5 | > 5 | > 5 | EC50 [10]: > 5 µM; IC50 [15]: > 5 µM; Activity [18]: Active; Activity [19]: Active |
| Cc1ccccc1NC(=O)N1C(=O)CC1CC(=O)O (centres undefined) | > 5 | Non-Toxic | Non-Toxic | > 5 | Non-Toxic | > 5 | > 5 | Non-Toxic | > 5 | > 5 | Non-Toxic | > 5 | > 5 | > 5 | > 5 | IC50 [20]: > 1 µM; IC50 [21]: > 1 µM; IC50 [22]: > 1 µM; IC50 [23]: > 5 µM; IC50 [24]: 0.0098 µM; IC50 [25]: > 1 µM; EC50 [26]: > 5 µM; Activity [27]: Active; Activity [28]: Dose-dependent effect; Activity [29]: Active |
